Drawing on ChEMBL document CHEMBL1687687, “Identification of a New Series of STAT3 Inhibitors by Virtual Screening” (ACS Med Chem Lett, 2010), this text covers inhibition and IC50 for 18 compounds.

Common to all, as to type: cell-based
The target in experiment [1] is T1, Signal transducer and activator of transcription 3 (Homo sapiens, UniProt P40763). The experiment can be described thus: Inhibition of STAT3 dimerization transfected in HEK293 cells at 100 uM after 24 hrs followed by 1 hr stimulation with 50 ng/ml IL-6 by FRET assay. The note with it: 10 uM, in the assay text read “at 10 uM” for “at 100 uM”. Put shortly: (§1)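 Cell-based FRET dimerization read-out in HEK293 cells co-expressing STAT3-CFP and STAT3-YFP. Cells were pretreated with compound before IL-6 stimulation, and the FRET signal from the STAT3–STAT3 interaction was measured. Values are given as percent inhibition of the signal.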

Experiment [2] addresses T1, Signal transducer and activator of transcription 3. Kind of experiment: Inhibition of STAT3 transcriptional activity in human HeLa cells at 100 uM by luciferase reporter gene assay. Put shortly:
(§2)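 STAT3-dependent luciferase reporter gene assay in HeLa cells. Activity is reported as percent inhibition at a single 100 μM concentration, or as an IC50.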

Experiment [3] has the same target. The experiment can be described thus: Inhibition of STAT3 transcriptional activity in human HeLa cells by luciferase reporter gene assay. Summed up: as §2
Experiment [4] has the same target. Kind of experiment: Inhibition of STAT3 dimerization transfected in HEK293 cells at 50 uM after 24 hrs followed by 1 hr stimulation with 50 ng/ml IL-6 by FRET assay. Put shortly: as §1

T1 sequence (P40763 whole entry): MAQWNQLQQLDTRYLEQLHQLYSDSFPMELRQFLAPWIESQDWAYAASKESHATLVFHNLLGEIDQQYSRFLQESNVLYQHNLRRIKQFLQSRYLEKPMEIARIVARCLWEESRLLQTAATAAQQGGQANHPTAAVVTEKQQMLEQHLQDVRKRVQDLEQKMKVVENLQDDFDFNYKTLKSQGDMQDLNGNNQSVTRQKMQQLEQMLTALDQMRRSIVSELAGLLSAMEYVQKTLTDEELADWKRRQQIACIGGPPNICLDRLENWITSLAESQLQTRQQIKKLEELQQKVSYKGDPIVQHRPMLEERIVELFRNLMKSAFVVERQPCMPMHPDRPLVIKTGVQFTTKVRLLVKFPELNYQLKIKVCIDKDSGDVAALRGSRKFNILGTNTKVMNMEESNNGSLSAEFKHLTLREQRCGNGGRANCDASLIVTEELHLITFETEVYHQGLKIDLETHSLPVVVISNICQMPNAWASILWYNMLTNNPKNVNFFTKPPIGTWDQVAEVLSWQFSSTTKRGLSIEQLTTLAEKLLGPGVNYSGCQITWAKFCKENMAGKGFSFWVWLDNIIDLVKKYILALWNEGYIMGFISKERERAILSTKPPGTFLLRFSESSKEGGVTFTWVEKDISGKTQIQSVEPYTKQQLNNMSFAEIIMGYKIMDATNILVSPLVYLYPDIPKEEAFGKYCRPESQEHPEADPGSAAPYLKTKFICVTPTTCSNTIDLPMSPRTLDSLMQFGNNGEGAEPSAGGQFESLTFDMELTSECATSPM

`O=C(Nc1nnc(-c2ccoc2)o1)c1cc(-c2ccccc2)nc2ccccc12`: the inhibition stood at 8% in experiment [1], 103% in experiment [2] and 55% in experiment [4]. Moreover, inhibition in experiment [3] was half-maximal at 72 µM (IC50).
On to `O=C(Nc1nnc(-c2ccco2)o1)c1cc(-c2cccnc2)nc2ccccc12`, for which the inhibition in experiment [2] came out at 12%.
Same read-out and setting: the value for `CCc1nnc(NC(=O)c2cc(-c3ccccc3)nc3ccccc23)o1` was 33%.
With `O=C(Nc1nnc(-c2ccco2)o1)c1cc(-c2cccs2)nc2ccccc12`, the inhibition in experiment [1] was 18%; in experiment [2] it was 91%; in experiment [4], 56%. The same compound showed an IC50 in experiment [3] of 63 µM.
On the same counts, the results for `O=C(Nc1nnc(-c2ccccc2)o1)c1cc(-c2ccccc2)nc2ccccc12` are 43%, 105%, 60% and 66 µM.
With `O=C(Nc1nnc(-c2ccco2)o1)c1cc(-c2ccccn2)nc2ccccc12`, the inhibition in experiment [2] worked out at 5%.
For the compound `O=C(Nc1nnc(-c2cccs2)o1)c1cc(-c2ccccc2)nc2ccccc12`, the inhibition in experiment [1] was 36%; in experiment [2], 86%; in experiment [4] it was 56%. Besides, half-maximal inhibition in experiment [3] (IC50) required 75 µM.
In the case of `CCOC(=O)c1nnc(NC(=O)c2cc(-c3ccccc3)nc3ccccc23)o1`, the inhibition in experiment [2] came to 38%.
Regarding `O=C(Nc1nnc(-c2ccco2)o1)c1cc(-c2cccc3ccccc23)nc2ccccc12`, the results for the inhibition in experiment [1], in experiment [2] and in experiment [4] were 14%, 121% and 70%, respectively. The same compound gave an IC50 in experiment [3] of 55 µM.
In the case of `O=C(Nc1nnc(-c2ccc(Cl)cc2)o1)c1cc(-c2ccccc2)nc2ccccc12`, the inhibition in experiment [2] was 115%. In experiment [3], this compound displayed an IC50 of 61 µM.
On to `O=C(Nc1nnc(-c2ccco2)o1)c1cc(Cl)nc2ccccc12`, for which the inhibition in experiment [2] is 43%.
For `O=C(Nc1nnc(Cc2ccccc2)o1)c1cc(-c2ccccc2)nc2ccccc12`, the inhibition in experiment [1] amounted to 25%; in experiment [2], 82%; in experiment [4] it was 61%. Moreover, in experiment [3], the IC50 was 75 µM.
In the case of `Cc1nnc(NC(=O)c2cc(-c3ccccc3)nc3ccccc23)o1`, in experiment [2], the inhibition was found to be 14%.
For `O=C(Nc1nnc(-c2ccco2)o1)c1ccnc2ccccc12`, the values for the inhibition in experiment [1], in experiment [2] and in experiment [4] were -2%, -5% and -4%, respectively.
Turning to `O=C(Nc1nnc(-c2ccccc2Cl)o1)c1cc(-c2ccccc2)nc2ccccc12`, the inhibition in experiment [2] was found to be 5%.
On to `O=C(Nc1nnc(-c2ccco2)o1)c1cc(-c2ccco2)nc2ccccc12`, for which the inhibition in experiment [2] was determined as 129%. The compound also showed an IC50 in experiment [3] of 66 µM.
On to `O=C(Nc1nnc(-c2ccco2)s1)c1cc(-c2ccccc2)nc2ccccc12`, for which the inhibition in experiment [2] was 26%.
Turning to `O=C(Nc1nnc(-c2ccco2)o1)c1cc(N2CCCCC2)nc2ccccc12`, the inhibition in experiment [2] is -7%.
